This is an account of results in ChEMBL document CHEMBL1212726, “Inhibition of a viral enzyme by a small-molecule dimer disruptor” (Nat Chem Biol, 2009).

A word on the inhibition: it is the percentage by which the read-out fell short of the control. The term Km denotes the concentration of substrate that gives half-maximal velocity. In general, kcat/Km refers to the second-order rate constant that governs catalysis at low substrate concentration. The pIC50 is the negative decadic logarithm of the IC50, by convention in mol/L. A lower pIC50 goes with a high IC50.

Assay [1] deals with Human gammaherpesvirus 8. As to the kind of experiment: Inhibition of KSHV protease at 10 uM by fluorogenic activity assay. Summed up:
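Screen: protease at 2 μM final in 25 mM potassium phosphate pH 8, 150 mM KCl, 0.1 mM EDTA, 1 mM DTT. Compound at 10 μM final (1% DMSO) preincubated 30 min at 30°C. Ac-PVYtQA-ACC (P6) substrate added to 160 μM final. Fluorescence (ex 380/em 460 nm) followed 1 h at 30°C. Hit defined as ≥50% drop in initial velocity versus uninhibited control.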

The test system of assay [2] is Human gammaherpesvirus 8. As to the kind of experiment: Induction of KSHV protease dimerization disruption at 30 uM by size exclusion chromatography. Summed up: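 KSHV protease (S204G background) at 5 μM in 25 mM potassium phosphate pH 8, 150 mM KCl, 0.1 mM EDTA, 1 mM DTT, incubated with 30 μM compound for 30 min at 30°C (1% DMSO). Dimer and monomer were resolved by elution peaks. DMSO control.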
On the technique in general: In gel filtration, larger molecules generally elute earlier.

For assay [3], the system named is Human gammaherpesvirus 8. As to the kind of experiment: Mixed inhibition of KSHV protease at 1 to 10 uM. Summed up: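 1 μM KSHV protease in pH 8 phosphate assay buffer with Ac-PVYtQA-ACC substrate at 80, 40, 30, 20, 10, 6, 4 and 2 μM, and inhibitor at 10, 7, 5, 3, 1 and 0 μM. Initial velocities were converted with 2364 rfu per μM substrate.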
The subject of assay [4] is Human gammaherpesvirus 8. As to the kind of experiment: Induction of KSHV protease Trp109 mutant dimerization disruption up to 30 uM by size exclusion chromatography.
The test system of assay [5] is Human gammaherpesvirus 8. As to the kind of experiment: Activity at KSHV protease at 1 uM. Summed up: (§1)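 Michaelis–Menten kinetics in 100 μl with 1 μM KSHV Pr in assay buffer. P6 substrate at 80, 40, 30, 20, 10, 6, 4 and 2 μM, crossed with inhibitor at 10, 7, 5, 3, 1 and 0 μM. Initial velocities converted at 2364 rfu per μM substrate. […] Mean ± s.d. (n=3).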
The test system of assay [6] is Human gammaherpesvirus 8. As to the kind of experiment: Activity at KSHV protease at 3 uM. Summed up: as §1
For assay [7], the system named is Human gammaherpesvirus 8. As to the kind of experiment: Activity at KSHV protease at 5 uM. Summed up: as §1
Assay [8] has as its system Human gammaherpesvirus 8. As to the kind of experiment: Activity at KSHV protease at 7 uM. In short, it runs like this: as §1
In assay [9] the test system is Human gammaherpesvirus 8. As to the kind of experiment: Activity at KSHV protease at 10 uM. In short, it runs like this: as §1
Assay [10] deals with Human gammaherpesvirus 8. As to the kind of experiment: Ratio of Kcat to Km for KSHV protease at 1 uM. In short, it runs like this: as §1
Assay [11] deals with Human gammaherpesvirus 8. As to the kind of experiment: Ratio of Kcat to Km in KSHV protease at 3 uM. Summed up:
as §1

The test system of assay [12] is Human gammaherpesvirus 8. As to the kind of experiment: Ratio of Kcat to Km in KSHV protease at 5 uM. In short, it runs like this:
as §1

Assay [13] deals with Human gammaherpesvirus 8. As to the kind of experiment: Ratio of Kcat to Km in KSHV protease at 7 uM. Summed up:
as §1

Assay [14] deals with Human gammaherpesvirus 8. As to the kind of experiment: Ratio of Kcat to Km in KSHV protease at 10 uM. In short, it runs like this:
as §1

Assay [15] deals with Human betaherpesvirus 5. As to the kind of experiment: Inhibition of CMV protease at 10 uM by fluorogenic activity assay. In short, it runs like this: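 CMV protease, expressed from a provided plasmid, run in the KSHV Pr fluorogenic assay format with KSHV Pr buffer and reagents, including the P6 ACC hexapeptide substrate.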
Assay [16] concerns the target Granzyme B (Homo sapiens) (UniProt P10144). As to the kind of experiment: Inhibition of granzyme B-mediated aggregation at 30 uM after 30 mins by spectrophotometry in absence of Triton X-100.
The target is the same in assay [17]. As to the kind of experiment: Inhibition of granzyme B-mediated aggregation at 30 uM after 30 mins by spectrophotometry in presence of Triton X-100.
For assay [18], the system named is T1, Capsid scaffolding protein (Human herpesvirus 8 type P (isolate GK18) (HHV-8) (Kaposi'ssarcoma-associated herpesvirus)), Q2HRB6 [M197D].
T1 sequence (whole entry): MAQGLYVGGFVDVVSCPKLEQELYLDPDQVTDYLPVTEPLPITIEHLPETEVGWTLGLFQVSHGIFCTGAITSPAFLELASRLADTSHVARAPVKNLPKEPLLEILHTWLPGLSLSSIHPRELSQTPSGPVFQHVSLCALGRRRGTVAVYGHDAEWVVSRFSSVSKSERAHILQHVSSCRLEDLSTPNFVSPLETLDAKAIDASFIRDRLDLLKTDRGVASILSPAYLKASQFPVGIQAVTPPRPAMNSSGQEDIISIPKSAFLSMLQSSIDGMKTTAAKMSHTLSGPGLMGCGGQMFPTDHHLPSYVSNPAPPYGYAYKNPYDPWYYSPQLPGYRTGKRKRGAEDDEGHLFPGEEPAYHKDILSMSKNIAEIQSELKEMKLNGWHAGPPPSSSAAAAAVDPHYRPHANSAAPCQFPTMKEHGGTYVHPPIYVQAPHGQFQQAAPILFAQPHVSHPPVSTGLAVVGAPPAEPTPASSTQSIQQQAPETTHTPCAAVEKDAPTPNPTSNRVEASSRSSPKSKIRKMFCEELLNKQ
As to the kind of experiment: Inhibition of KSHV protease M197D mutant at 170 uM by 1H-15N-HSQC NMR. The note with it: Human gammaherpesvirus 8.

Assay [19] concerns Human gammaherpesvirus 8. As to the kind of experiment: Inhibition of KSHV protease dimerization at 30 uM by size exclusion chromatography.
Assay [20] in a line: Inhibition of KSHV protease by fluorogenic activity assay. Also on record: species or system Human gammaherpesvirus 8.

pIC50: −log10 of the molar value. Activity calls are given as the source filed them.

Sequence of Granzyme B (Homo sapiens) (P10144 whole entry): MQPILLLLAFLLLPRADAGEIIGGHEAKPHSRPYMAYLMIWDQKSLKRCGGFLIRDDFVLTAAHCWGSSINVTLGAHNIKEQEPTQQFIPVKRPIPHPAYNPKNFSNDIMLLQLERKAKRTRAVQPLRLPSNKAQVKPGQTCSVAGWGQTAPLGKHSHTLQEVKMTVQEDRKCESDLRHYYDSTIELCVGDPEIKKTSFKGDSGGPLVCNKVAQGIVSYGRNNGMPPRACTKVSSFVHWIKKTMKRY

For the compound `O=C(O)c1ccc(NC(=O)c2cncc(CC3CCCCC3)c2)c(Cc2ccccc2)c1`, the inhibition in assay [1] was found to be 7.9%.

For `O=C(O)c1ccc(NC(=O)c2ccc(CC3CCCCC3)nc2)c(Cc2ccccc2)c1`, the inhibition in assay [1] amounted to 10%.

Consider `O=C(O)c1ccc(NC(=O)c2cccc(CC3CCCCC3)n2)c(Cc2ccccc2)c1`, for which, in assay [2], the result was Active. For the same compound, the inhibition entry in assay [3], in [18] and in assay [19] was “Active” throughout. Also, the result in assay [4] was inactive. Further, the Km in assay [5] was determined as 13.6 µM; in [6] it was 16.5 µM; in assay [7] it was 21.2 µM; in [8], 23.9 µM; in assay [9] it was 27.4 µM. For the same compound, the kcat/Km in assay [10] was determined as 997 M⁻¹ s⁻¹; in assay [11] it was 673 M⁻¹ s⁻¹; in assay [12], 398 M⁻¹ s⁻¹; in assay [13], 280 M⁻¹ s⁻¹; in assay [14] it was 153 M⁻¹ s⁻¹. Besides, the figures for the inhibition in [1] and in assay [15] were 82.7% and 92%, respectively. Also, the inhibition result in assay [16] and in [17] was “inactive” in each case.

In assay [1], `O=C(O)c1ccc(NC(=O)c2ccccc2CC2CCCCC2)c(Cc2ccccc2)c1` registered an inhibition of 14.8%.

For `O=C(O)c1ccc(NC(=O)c2cccc(CC3CCCCC3)c2)c(Cc2ccccc2)c1`, in [1], the inhibition turned out to be 56.6%. In assay [20], this compound showed a pIC50 of 5.06.

As for `O=C(O)c1ccc(NC(=O)c2ccc(CC3CCCCC3)cc2)c(Cc2ccccc2)c1`, the inhibition in assay [1] was found to be 24%.

In assay [1], `COc1ccc(C(=O)Nc2ccc(C(=O)O)cc2Cc2ccccc2)cc1CC1CCCCC1` came in with an inhibition of 51.1%. Also, in assay [20], the pIC50 is 4.79.

`Oc1c(Cl)cc(Cl)c(Cl)c1Cc1c(O)c(Cl)cc(Cl)c1Cl`: the inhibition result in [16] is “Active”. In addition, in assay [17], the inhibition entry is “inactive”.

With `COC(=O)c1ccc(NC(=O)c2cccc(CC3CCCCC3)c2)c(Cc2ccccc2)c1`, in [1], the inhibition stood at 9.4%.
